# Results of several laboratories.
# Target: Protein kinase C eta type (PRKCH, Homo sapiens, UniProt P24723)
Structure (SMILES),test,conditions,quantity,result
CNC(=O)c1cc(Oc2ccc(NC(=O)Nc3ccc(Cl)c(C(F)(F)F)c3)cc2)ccn1,"enzyme activity, inhibitor",10 µM,inhibition,0%
CCCOc1ccc([C@H]2[C@H](C(=O)O)[C@@H](c3ccc4c(c3)OCO4)CN2CC(=O)Nc2c(CC)cccc2CC)cc1,"cell-free assay, competition with immobilised ligand",1 µM,remaining binding,100%
Cn1cncc1C1=CN(c2ncnc3[nH]cnc23)CCS1,"enzyme activity, inhibitor, radiometric",2 µM,inhibition,83.6%
Cc1cc(NC(=O)c2cccc3cc(-c4cccc5[nH]nc(N)c45)ccc23)ccc1F,"enzyme activity, inhibitor",0.1 µM,activity vs control,109%
CC(C)(O)[C@H]1CC[C@H](Nc2ccc3ncc(-c4cccc(C(F)(F)F)c4)n3n2)CC1,"enzyme activity, inhibitor",1 µM,remaining activity,97.2%
CN1CC(Oc2cnc(C#N)cc2-c2ccn3nc(NC(=O)C4CC4)cc3c2)C1,"enzyme activity, inhibitor",1 µM,inhibition,-11%
Cn1cnc(Br)c1C1=CN(c2ncnc3[nH]cnc23)CCS1,"enzyme activity, inhibitor, radiometric",2 µM,inhibition,91.8%
CC(C)c1ccc(NC(=O)c2cccs2)c(-c2nc3ccccc3[nH]c2=O)c1,"enzyme activity, inhibitor",1 µM,activity vs control,108%
Cc1ccc(C(=O)Nc2ccc(CN3CCN(C)CC3)c(C(F)(F)F)c2)cc1C#Cc1cnc2cccnn12,enzyme activity,23.5 nM,remaining activity,91%
CNC(=O)Nc1ccc2c(c1)[C@@]1(CC2)OC(=O)N(CC(=O)N(Cc2ccc(F)cc2)[C@@H](C)C(F)(F)F)C1=O,"cell-free assay, competition with immobilised ligand",1 µM,remaining binding,87%
CCCOc1ccc(OC)c(F)c1C(=O)c1ccc(C(=O)N[C@@H]2CNC[C@H]2NC(=O)c2ccc3[nH]ncc3c2)cc1,"enzyme activity, inhibitor",10 µM,remaining activity,16%
CN(c1ccnc(CNc2nc(Nc3ccc4c(c3)CC(=O)N4)ncc2C(F)(F)F)n1)S(C)(=O)=O,"cell-free assay, competition with immobilised ligand",1 µM,remaining binding,100%
O=C(Nc1cnn(-c2csc(C(=O)NC3COC3)c2)c1)Nc1c(F)cccc1Cl,"enzyme activity, inhibitor",5 µM,remaining activity,99%
CN1CCN(c2cnc3c(C4CCN(C(=O)c5ccc(OC(F)(F)F)cc5N)CC4)ncnc3c2)CC1,"cell-free assay, competition with immobilised ligand",1 µM,remaining binding,86%
COc1cc2ncnc(Nc3ccc(Oc4ccccc4)c(C)c3C)c2cc1OC,"enzyme activity, inhibitor",1 µM,inhibition,5%
CC(C)CC(=O)N1CCc2nc(-c3ccc(Br)cc3)nc(N(C)Cc3ccccc3)c2C1,"cell-free assay, competition with immobilised ligand",0.1 µM,remaining binding,94%
Cc1sc(C(=O)NC2COC2)cc1-n1cc(NC(=O)Nc2c(F)cccc2Cl)cn1,"enzyme activity, inhibitor",10 µM,remaining activity,91.6%
CNC(=O)c1ccc(Nc2ncc(C(F)(F)F)c(NCc3nccnc3N(C)S(C)(=O)=O)n2)cc1,"cell-free assay, competition with immobilised ligand",0.1 µM,remaining binding,86%
Cc1cnc(NC2CCOCC2)nc1-n1cnc(C(=O)NC(CN)c2cc(F)cc(Cl)c2)c1 (stereo not shown),"enzyme activity, inhibitor, radiometric",1 µM,remaining activity,100%
